E-sel inducer = E-selectin induction in HUVECs, primary screen, imaging, HUVEC, immunofluorescence imaging, single point; normalized: neutral wells 0, TNF-alpha wells 100; 0.37% of 260,000 active; activation, % at 7.58 µM; P16581;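 active means mean E-selectin-positive cell signal at least 10% of the positive control, reached in at least 60% of replicates, without over 20% cell loss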
Target sequence (P16581 whole entry, looked up): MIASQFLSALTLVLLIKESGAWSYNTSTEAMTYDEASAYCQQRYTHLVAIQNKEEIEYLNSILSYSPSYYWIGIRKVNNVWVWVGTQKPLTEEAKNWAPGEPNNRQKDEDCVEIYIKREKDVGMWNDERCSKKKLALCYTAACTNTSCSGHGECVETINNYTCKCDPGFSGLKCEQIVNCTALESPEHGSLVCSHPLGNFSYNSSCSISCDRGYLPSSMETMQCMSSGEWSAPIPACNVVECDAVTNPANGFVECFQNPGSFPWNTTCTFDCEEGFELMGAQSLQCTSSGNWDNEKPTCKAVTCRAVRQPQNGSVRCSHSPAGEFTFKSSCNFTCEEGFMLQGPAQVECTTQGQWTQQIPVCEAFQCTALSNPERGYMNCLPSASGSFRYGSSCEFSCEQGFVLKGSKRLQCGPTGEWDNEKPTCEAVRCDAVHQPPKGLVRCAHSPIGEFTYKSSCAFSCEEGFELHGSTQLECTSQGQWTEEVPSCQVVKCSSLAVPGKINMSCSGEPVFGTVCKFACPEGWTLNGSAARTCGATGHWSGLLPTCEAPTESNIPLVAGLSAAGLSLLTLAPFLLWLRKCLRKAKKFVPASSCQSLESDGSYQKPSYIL
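assay system = HUVEC, human umbilical vein endothelial cells | input = 3,000 HUVEC seeded per well | medium = EGM-2 growth medium on 0.1% gelatin-coated wells | dosing = one compound dose added by pin transfer | signal = immunofluorescence imaging | read-out basis = % PE-positive cells | control set = TNF-alpha, DMSO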
DENV2 CPE = inhibitors of DENV2 cytopathic effect, primary screen, cell-based, plate reader, single concentration. DENV2-infected cells, cytopathic effect rescue. CPE inhibition, % at 9.99 µM. 1.7% of 350,000 active. AID 651640, 2012; in the data active means CPE inhibition above about 20%, passing the limit was not always enough; tested in BHK-21 cells;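 further: 0% = median of neutral control wells and 100% = median of positive control wells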
FGF22 binding = binders of human FGF22 protein, primary screen, FGF22 synaptogenesis inhibitor project, biophysical, thermal shift, single point. recombinant FGF22 thermal shift, SYPRO orange fluorescence; percent of sucrose octasulfate shift, DMSO zero. activity (Tm shift, normalised), % at 9.99 µM. 1.5% of 340,000 active. AID 651658, 2012;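 active means mean Tm shift, scaled 0 neutral to 100 positive control, at about 1.3% or above, every replicate too, limit read from the data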
CFTR F508del cor = F508del CFTR correction, initial screen, CFBE line, single point | activity (quench increase), % at 7.58 µM | 0.36% of 350,000 active | CFBE cells, YFP halide quenching; stimulated with forskolin plus potentiator P3; % fluorescence drop versus neutral controls;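 active means mean added fluorescence quench of at least 8% versus neutral control, with both replicates also reaching 8%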;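 further: cells transiently co-express mutant CFTR-F508del with the halide-sensitive YFP; corrector assay measuring rescue of mutant channel to the surface after 24 h compound exposure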
ERAP1 inh = human ERAP1 aminopeptidase inhibitors, primary screen, biochemical, single point, plate reader. inhibition, % at 10.7 µM. 0.15% of 340,000 active. recombinant ERAP1, Leu-AMC fluorescence, 60 min. Endoplasmic reticulum aminopeptidase 1 (Homo sapiens), Q9NZ08;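 active means mean replicate inhibition of at least 30%, or all replicates individually reaching that 30% level; inactive means mean below 30% and not every replicate reaching it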;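 further: 0% = neutral control wells and 100% = L-leucinethiol positive control wells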
* = called active by the depositor; ! = a repeat was not active. The list is not random: actives were taken first. Their share in the collection is about 3.7%.

Results for COc1ccc(NC(=O)N(C)C[C@@H]2Oc3ccc(NC(=O)NC4CCCCC4)cc3C(=O)N([C@@H](C)CO)C[C@@H]2C)cc1 ?
E-sel inducer: -0.3; DENV2 CPE: -2.6; FGF22 binding: -0.1; CFTR F508del cor: -2.2; ERAP1 inh: 0.7

What do the screens show for `C[C@@H]1CN([C@@H](C)CO)C(=O)c2cc(NC(=O)Cn3cnnn3)ccc2O[C@H]1CN(C)Cc1ccccc1`?
E-sel inducer: 0.2; DENV2 CPE: 3.3; FGF22 binding: 0.6; CFTR F508del cor: -0.8; ERAP1 inh: 3.5

How did C=C1SC(Nc2c(C)cc(C)cc2C)=NC12CCCCC2 do in these assays?
E-sel inducer: 0.2; DENV2 CPE: inconclusive; FGF22 binding: 0.2; CFTR F508del cor: 10.9*; ERAP1 inh: -1.5

Results for C[C@H](CO)N1C[C@H](C)[C@@H](CN(C)C)OCCCC[C@H](C)Oc2ccc(NC(=O)c3ccncc3)cc2C1=O ?
E-sel inducer: 0.1; DENV2 CPE: 64.8*; FGF22 binding: -0.3; CFTR F508del cor: -3.0; ERAP1 inh: -0.3

How did CNC[C@@H]1OCc2ccccc2-c2ccccc2C(=O)N([C@@H](C)CO)C[C@@H]1C do in these assays?
E-sel inducer: 0.2; DENV2 CPE: 33.1*!; FGF22 binding: 0.1; CFTR F508del cor: 1.6; ERAP1 inh: -2.4

How did COc1cccc2c1C(=O)c1c(O)c3c(c(O)c1C2=O)C[C@@](O)(C(=O)CO)C[C@@H]3O[C@H]1C[C@H](N)[C@H](O)[C@H](C)O1 do in these assays?
E-sel inducer: 57.7*; DENV2 CPE: -1.5; FGF22 binding: -0.3; CFTR F508del cor: 31.1*; ERAP1 inh: 6.6

Results for O=C(C[C@@H]1CC[C@@H]2NC[C@H](O)COC[C@H]2O1)NCCc1ccccc1 ?
E-sel inducer: -0.1; DENV2 CPE: 9.8; FGF22 binding: -0.5; CFTR F508del cor: -1.1; ERAP1 inh: -1.2

How did CCS(=O)(=O)N1CCCCN2[C@H](C1)[C@@H](c1ccc(-c3ccc(C#N)cc3)cc1)[C@@H]2CO do in these assays?
E-sel inducer: -0.4; DENV2 CPE: 41.3*; FGF22 binding: 0.4; CFTR F508del cor: 0.4; ERAP1 inh: 7.3

How did COc1ccc(S(=O)(=O)Nc2ccc3c(c2)C(=O)N([C@@H](C)CO)C[C@@H](C)[C@@H](CN(C)Cc2ccc4c(c2)OCO4)OCCCC[C@H](C)O3)cc1 do in these assays?
E-sel inducer: -0.2; DENV2 CPE: 22.0*; FGF22 binding: -0.1; CFTR F508del cor: 2.3; ERAP1 inh: -4.5

What do the screens show for `Cc1cccc(C(C)C)c1NC(=O)CN(C)Cc1cccc(F)c1`?
DENV2 CPE: -1.2; FGF22 binding: 43.5*; CFTR F508del cor: -3.6; ERAP1 inh: -0.5

Results for COc1ccccc1-c1cnc2c(c1)C(=O)N([C@H](C)CO)C[C@H](C)[C@@H](CN(C)Cc1ccncc1)O2 ?
E-sel inducer: -0.3; DENV2 CPE: -5.7; FGF22 binding: 0.0; CFTR F508del cor: -0.5; ERAP1 inh: 2.6

How did Cc1nc(C(F)(F)F)c(C(=O)N/N=C(\N)c2cccnc2)s1 do in these assays?
DENV2 CPE: 0.8; FGF22 binding: 43.4*; CFTR F508del cor: 0.7; ERAP1 inh: -0.1

Results for C=CCC[C@@H](Cc1ccc(F)cc1)C(=O)OC[C@@H](NC(=O)[C@@H](CC=C)CC(=O)N[C@H](CO)Cc1ccccc1)C(C)(C)C ?
E-sel inducer: 0.2; DENV2 CPE: 24.9*; FGF22 binding: -0.3; CFTR F508del cor: -2.6; ERAP1 inh: -1.6

What do the screens show for `C[C@@H]1CN([C@H](C)CO)C(=O)Cc2cc(NS(=O)(=O)c3ccc(F)cc3)ccc2O[C@H]1CN(C)S(=O)(=O)c1ccc(F)cc1`?
E-sel inducer: 0.3; DENV2 CPE: 5.4; FGF22 binding: -0.5; CFTR F508del cor: -0.1; ERAP1 inh: -0.9

Results for COc1cccc(CNC(=O)C2(C)CCCN2C(=O)C(C)C)c1 (stereo not drawn) ?
E-sel inducer: -0.1; DENV2 CPE: -6.2; FGF22 binding: -0.2; CFTR F508del cor: -0.6; ERAP1 inh: 5.2

Results for Cc1ccc(S(=O)(=O)N[C@H]2C=C[C@H](CC(=O)N3CCc4ccccc4C3)O[C@@H]2CO)cc1 ?
E-sel inducer: -0.6; DENV2 CPE: -8.9; FGF22 binding: -0.8; CFTR F508del cor: -1.2; ERAP1 inh: 1.5

Results for C[C@@H]1CN([C@H](C)CO)S(=O)(=O)c2ccc(C3=CCCCC3)cc2O[C@@H]1CN(C)Cc1ccncc1 ?
E-sel inducer: -0.8; DENV2 CPE: -10.0; FGF22 binding: 0.7; CFTR F508del cor: -1.3; ERAP1 inh: 0.6

How did Cc1ccc(S(=O)(=O)Nc2ccc3c(c2)C(=O)N([C@H](C)CO)C[C@@H](C)[C@@H](CN(C)C(=O)CCCN(C)C)OCCCC[C@H](C)O3)cc1 do in these assays?
DENV2 CPE: -2.3; FGF22 binding: -0.2; CFTR F508del cor: 3.2; ERAP1 inh: -1.2

What do the screens show for `COc1ccc(CN(C)C[C@H]2OCCCC[C@@H](C)Oc3ccc(NS(=O)(=O)c4ccc(Cl)cc4)cc3C(=O)N([C@@H](C)CO)C[C@@H]2C)cc1`?
DENV2 CPE: inconclusive; FGF22 binding: -0.1; CFTR F508del cor: -3.4; ERAP1 inh: -1.1

How did COC(=O)C[C@@H]1C[C@@H]2c3cc(NC(=O)Nc4ccccc4)ccc3O[C@@H]2[C@@H](CO)O1 do in these assays?
E-sel inducer: 0.8; DENV2 CPE: -4.6; FGF22 binding: -0.8; CFTR F508del cor: 1.5; ERAP1 inh: -0.6

Results for CO[C@@H]1CN(C)C(=O)c2cc(NS(C)(=O)=O)ccc2OC[C@@H](C)N(Cc2cccnc2)C[C@@H]1C ?
E-sel inducer: 0.1; CFTR F508del cor: -3.6

Results for C[C@H]1CN([C@@H](C)CO)C(=O)c2cc(NS(=O)(=O)c3ccc(Cl)cc3)ccc2O[C@@H]1CN(C)CC1CC1 ?
E-sel inducer: 0.2; DENV2 CPE: -8.2; FGF22 binding: -0.5; CFTR F508del cor: -3.1; ERAP1 inh: -2.4

What do the screens show for `C[C@@H]1CN([C@@H](C)CO)C(=O)c2cccc(NC(=O)Nc3ccc4c(c3)OCO4)c2O[C@H]1CN(C)S(=O)(=O)c1ccccc1`?
E-sel inducer: 0.0; DENV2 CPE: -1.8; FGF22 binding: 0.0; CFTR F508del cor: 9.0*; ERAP1 inh: 2.4

Results for O=C(NC1CCCc2c1cnn2-c1cc(F)cc(F)c1)c1ccccn1 (stereo not drawn) ?
E-sel inducer: 0.1; DENV2 CPE: -7.5; FGF22 binding: 0.0; CFTR F508del cor: -0.3; ERAP1 inh: -4.1

How did COc1ccc(-c2c(C(=O)c3ccccc3)[nH]c(N)c2C(=O)NCCc2c[nH]c3ccccc23)cc1 do in these assays?
E-sel inducer: 0.6; DENV2 CPE: 31.2*; FGF22 binding: 0.0; CFTR F508del cor: -0.2; ERAP1 inh: -2.8

How did Cc1noc(C)c1S(=O)(=O)N(C)C[C@@H]1Oc2ccc(NS(=O)(=O)c3ccc(F)cc3)cc2C(=O)N([C@H](C)CO)C[C@@H]1C do in these assays?
E-sel inducer: -5.3; CFTR F508del cor: -0.2

What do the screens show for `CCOc1ccc(OCCCC(=O)N2CCN(S(=O)(=O)c3ccc(Cl)cc3)CC2)cc1`?
DENV2 CPE: 0.1; FGF22 binding: -0.5; CFTR F508del cor: -1.7; ERAP1 inh: 32.1*

Results for COc1cccc2oc3cc(C#Cc4ccccn4)ccc3c(=O)c12 ?
E-sel inducer: -0.1; DENV2 CPE: 47.7*; FGF22 binding: -0.1; CFTR F508del cor: -2.8; ERAP1 inh: -1.2
